According to ChEMBL document CHEMBL1157588, “Searching for multi-target antipsychotics: Discovery of orally active heterocyclic N-phenylpiperazine ligands of D2-like and 5-HT1A receptors” (Bioorg Med Chem, 2010):
Active and inactive are the calls of the source. The rule behind the calls is not given here.

Species: Rattus norvegicus
Experiment: Selectivity index, ratio of Ki for Wistar rat striatum D2-like receptor to Ki for Wistar rat hippocampus 5HT1A receptor
Assay type: tissue-based
Settings: not given

SMILES | Ratio Ki
O=[N+]([O-])c1ccc(-n2cc(CN3CCN(c4ccccc4)CC3)nn2)cc1 | 1.2
Fc1ccc(-n2cc(CN3CCN(c4ccccc4)CC3)cn2)cc1 | 1.07
Clc1ccc(-n2cc(CN3CCN(c4ccccc4)CC3)nn2)cc1 | 0.78
c1ccc(N2CCN(Cc3cn(-c4ccccc4)nn3)CC2)cc1 | 1.54

Continued, values first:

Ratio Ki | SMILES
0.82 | Fc1ccc(-n2cc(CN3CCN(c4ccccc4)CC3)nn2)cc1
2.05 | Fc1ccc(N2CCN(Cc3cnn(-c4ccc(F)cc4)c3)CC2)cc1

Test system: Mus musculus
Experiment: Toxicity in CF1 mouse assessed as induction of catalepsy by measuring time spent on elevated wood bar at 15 mg/kg, po after 90 mins (reference value: 2.4 +/- 2.6 sec)
Assay type: organism-based
Parameters: dose 15 mg/kg, route oral
Settings: in vivo, 1.5 h

SMILES | Time [s]
Fc1ccc(-n2cc(CN3CCN(c4ccccc4)CC3)cn2)cc1 | 25.2

Test system: Mus musculus
Experiment: Toxicity in CF1 mouse assessed as induction of catalepsy by measuring time spent on elevated wood bar at 15 mg/kg, po after 60 mins (reference value: 2.7 +/- 2.9 sec)
Assay type: organism-based
Parameters: dose 15 mg/kg, route oral
Settings: in vivo, 1 h

SMILES | Time [s]
Fc1ccc(-n2cc(CN3CCN(c4ccccc4)CC3)cn2)cc1 | 15.1

Test system: Mus musculus
Experiment: Toxicity in CF1 mouse assessed as induction of catalepsy by measuring time spent on elevated wood bar at 30 mg/kg, po after 30 mins (reference value: 1.8 +/- 1.1 sec)
Assay type: organism-based
Parameters: dose 30 mg/kg, route oral
Settings: in vivo, 0.5 h

SMILES | Time [s]
Fc1ccc(-n2cc(CN3CCN(c4ccccc4)CC3)cn2)cc1 | 13.1

Test system: Mus musculus
Experiment: Antipsychotic activity in CF1 mouse assessed as reduction in apomorphine-induced climbing at 15 mg/kg, po
Assay type: functional, organism-based
Parameters: dose 15 mg/kg
Settings: not given
Outline: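 Adult male CF1 mice (25–35 g) dosed orally (10 mL/kg), then held 30 min in metal-bar cages before apomorphine 4 mg/kg sc (5 mL/kg) or vehicle. Climbing scored 0–4 at 5, 10, 15, 20, 25 and 30 min after apomorphine; index is the sum of scores per animal. Mean + SEM, n = 08–13, ANOVA with post-hoc test.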

SMILES | inhibition
Fc1ccc(-n2cc(CN3CCN(c4ccccc4)CC3)cn2)cc1 | Active
Fc1ccc(N2CCN(Cc3cnn(-c4ccc(F)cc4)c3)CC2)cc1 | inactive

Target: not listed separately
Experiment: Displacement of [3H]nemonapride from D2-like receptor in Wistar rat striatum homogenate
Assay type: tissue-based
Settings: not given
Outline: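 Rat striatal membranes (50 µg protein) incubated 60 min at 37 °C with 0.1 nM [3H]-nemonapride in 50 mM Tris–HCl pH 7.4 with 120 mM NaCl, 5 mM KCl, 5 mM MgCl2, 1.5 mM CaCl2 and 1 mM EDTA. Nonspecific binding defined by 30 µM (–)sulpiride. Filtration, scintillation counting.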

SMILES | Ki [nM]
O=[N+]([O-])c1ccc(-n2cc(CN3CCN(c4ccccc4)CC3)nn2)cc1 | 3340
Fc1ccc(-n2cc(CN3CCN(c4ccccc4)CC3)cn2)cc1 | 70
Clc1ccc(-n2cc(CN3CCN(c4ccccc4)CC3)nn2)cc1 | 950
c1ccc(N2CCN(Cc3cn(-c4ccccc4)nn3)CC2)cc1 | 730

More lines, now with the values ahead:

Ki [nM] | SMILES
740 | Fc1ccc(-n2cc(CN3CCN(c4ccccc4)CC3)nn2)cc1
480 | Fc1ccc(N2CCN(Cc3cnn(-c4ccc(F)cc4)c3)CC2)cc1

Species: Rattus norvegicus
Experiment: Selectivity index, ratio of Ki for Wistar rat striatum D2-like receptor to Ki for Wistar rat cortex 5HT2A receptor
Settings: not given

SMILES | Ratio Ki
Fc1ccc(-n2cc(CN3CCN(c4ccccc4)CC3)cn2)cc1 | 0.07
Clc1ccc(-n2cc(CN3CCN(c4ccccc4)CC3)nn2)cc1 | 0.09
c1ccc(N2CCN(Cc3cn(-c4ccccc4)nn3)CC2)cc1 | 0.13

Results, then the compound that gave them:

Ratio Ki | SMILES
0.13 | Fc1ccc(-n2cc(CN3CCN(c4ccccc4)CC3)nn2)cc1
0.91 | Fc1ccc(N2CCN(Cc3cnn(-c4ccc(F)cc4)c3)CC2)cc1

Target: 5-hydroxytryptamine receptor 2A (Rattus norvegicus, UniProt P14842)
Experiment: Displacement of [3H]ketanserin from 5HT2A receptor in Wistar rat cortex homogenate
Settings: not given

Chain of 5-hydroxytryptamine receptor 2A (P14842 whole entry): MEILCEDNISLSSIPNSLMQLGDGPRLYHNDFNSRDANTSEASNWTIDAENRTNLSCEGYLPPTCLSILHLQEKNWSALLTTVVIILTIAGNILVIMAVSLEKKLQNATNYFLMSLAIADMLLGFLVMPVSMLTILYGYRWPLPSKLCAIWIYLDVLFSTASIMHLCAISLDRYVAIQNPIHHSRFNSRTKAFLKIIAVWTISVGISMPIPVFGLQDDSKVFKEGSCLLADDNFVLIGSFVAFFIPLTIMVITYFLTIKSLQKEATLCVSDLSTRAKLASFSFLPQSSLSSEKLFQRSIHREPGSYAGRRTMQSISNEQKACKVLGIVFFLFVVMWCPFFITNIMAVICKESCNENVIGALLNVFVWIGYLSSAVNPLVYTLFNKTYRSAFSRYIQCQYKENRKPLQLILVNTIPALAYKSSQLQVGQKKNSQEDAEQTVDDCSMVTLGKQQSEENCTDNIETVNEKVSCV

SMILES | Ki [nM]
O=[N+]([O-])c1ccc(-n2cc(CN3CCN(c4ccccc4)CC3)nn2)cc1 | > 19200
Fc1ccc(-n2cc(CN3CCN(c4ccccc4)CC3)cn2)cc1 | 920
Clc1ccc(-n2cc(CN3CCN(c4ccccc4)CC3)nn2)cc1 | 10900
c1ccc(N2CCN(Cc3cn(-c4ccccc4)nn3)CC2)cc1 | 5660

The remaining lines, values ahead:

Ki [nM] | SMILES
5620 | Fc1ccc(-n2cc(CN3CCN(c4ccccc4)CC3)nn2)cc1
530 | Fc1ccc(N2CCN(Cc3cnn(-c4ccc(F)cc4)c3)CC2)cc1

Target: T1, 5-hydroxytryptamine receptor 1A (Rattus norvegicus, UniProt P19327)
T1 sequence (P19327 whole entry): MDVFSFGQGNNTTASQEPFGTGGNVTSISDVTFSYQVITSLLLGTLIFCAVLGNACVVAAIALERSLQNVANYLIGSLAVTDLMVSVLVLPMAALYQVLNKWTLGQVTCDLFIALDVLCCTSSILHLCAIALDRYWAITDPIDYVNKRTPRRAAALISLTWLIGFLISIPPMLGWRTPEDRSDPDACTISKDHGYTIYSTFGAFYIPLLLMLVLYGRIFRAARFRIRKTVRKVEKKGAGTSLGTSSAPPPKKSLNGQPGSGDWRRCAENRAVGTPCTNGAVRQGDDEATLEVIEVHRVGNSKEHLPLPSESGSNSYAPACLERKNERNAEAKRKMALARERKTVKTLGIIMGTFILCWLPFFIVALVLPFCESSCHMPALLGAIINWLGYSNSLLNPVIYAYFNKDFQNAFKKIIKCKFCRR
Experiment: Displacement of [3H]-8-OH-DPAT from 5HT1A receptor in Wistar rat hippocampus homogenate
Assay type: tissue-based
Settings: not given
Outline: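 Rat hippocampal membranes (50 µg protein) incubated 15 min at 37 °C with 1 nM [3H]-8-OH-DPAT in 50 mM Tris–HCl pH 7.4 with 1 mM CaCl2, 1 mM MnCl2 and 10 µM pargyline. Nonspecific binding by 10 µM serotonin. Top test concentration 30 or 10 µM.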

SMILES | Ki [nM]
O=[N+]([O-])c1ccc(-n2cc(CN3CCN(c4ccccc4)CC3)nn2)cc1 | 2780
Fc1ccc(-n2cc(CN3CCN(c4ccccc4)CC3)cn2)cc1 | 60
Clc1ccc(-n2cc(CN3CCN(c4ccccc4)CC3)nn2)cc1 | 1220
c1ccc(N2CCN(Cc3cn(-c4ccccc4)nn3)CC2)cc1 | 480

Now from value to compound:

Ki [nM] | SMILES
890 | Fc1ccc(-n2cc(CN3CCN(c4ccccc4)CC3)nn2)cc1
240 | Fc1ccc(N2CCN(Cc3cnn(-c4ccc(F)cc4)c3)CC2)cc1

Test system: Mus musculus
Experiment: Toxicity in CF1 mouse assessed as induction of motor impairment by measuring permanence time at 15 mg/kg, po by rotarod test (reference value: 241.4 +/- 18.0 sec)
Assay type: organism-based
Parameters: dose 15 mg/kg, route oral
Settings: in vivo, 0.005 h

SMILES | Time [s]
Fc1ccc(-n2cc(CN3CCN(c4ccccc4)CC3)cn2)cc1 | 160.6

Test system: Mus musculus
Experiment: Toxicity in CF1 mouse assessed as induction of catalepsy by measuring time spent on elevated wood bar at 30 mg/kg, po after 90 mins (reference value: 2.4 +/- 2.6 sec)
Assay type: organism-based
Parameters: dose 30 mg/kg, route oral
Settings: in vivo, 1.5 h

SMILES | Time [s]
Fc1ccc(-n2cc(CN3CCN(c4ccccc4)CC3)cn2)cc1 | 36.6

Species: Rattus norvegicus
Experiment: Selectivity index, ratio of Ki for Wistar rat hippocampus 5HT1A receptor to Ki for Wistar rat cortex 5HT2A receptor
Assay type: tissue-based
Settings: not given

SMILES | Ratio Ki
Fc1ccc(-n2cc(CN3CCN(c4ccccc4)CC3)cn2)cc1 | 0.07
Clc1ccc(-n2cc(CN3CCN(c4ccccc4)CC3)nn2)cc1 | 0.11
c1ccc(N2CCN(Cc3cn(-c4ccccc4)nn3)CC2)cc1 | 0.08

The remaining lines, values ahead:

Ratio Ki | SMILES
0.16 | Fc1ccc(-n2cc(CN3CCN(c4ccccc4)CC3)nn2)cc1
0.44 | Fc1ccc(N2CCN(Cc3cnn(-c4ccc(F)cc4)c3)CC2)cc1

Test system: Mus musculus
Experiment: Toxicity in CF1 mouse assessed as induction of catalepsy by measuring time spent on elevated wood bar at 15 mg/kg, po after 30 mins (reference value: 1.8 +/- 1.1 sec)
Assay type: organism-based
Parameters: dose 15 mg/kg, route oral
Settings: in vivo, 0.5 h

SMILES | Time [s]
Fc1ccc(-n2cc(CN3CCN(c4ccccc4)CC3)cn2)cc1 | 7.9

Test system: Mus musculus
Experiment: Toxicity in CF1 mouse assessed as induction of catalepsy by measuring time spent on elevated wood bar at 30 mg/kg, po after 60 mins (reference value: 2.7 +/- 2.9 sec)
Assay type: organism-based
Parameters: dose 30 mg/kg, route oral
Settings: in vivo, 1 h

SMILES | Time [s]
Fc1ccc(-n2cc(CN3CCN(c4ccccc4)CC3)cn2)cc1 | 17.2
